Active and inactive are the calls of the source. The rule behind the calls is not given here.

For series [1], the system named is Internal ribosome entry site (IRES). Description: Inhibition of HCV IRES RNA fragment-mediated translation in human Huh7.5.1 cells treated through microporation 17 hrs prior to infection for 4 hrs measured after 20 hrs by luciferase reporter gene assay. Format: cell-based. Conditions: Hepacivirus hominis; Huh-7. A general note: A reporter such as luciferase makes a cellular process visible.

The test system is the same in series [2]. Description: Inhibition of HCV IRES RNA fragment-mediated translation in human Huh7.5.1 cells treated through microporation 17 hrs prior to infection for 4 hrs measured after 20 hrs by reticulocyte based translation assay. Type of series: cell-based. Conditions: Hepacivirus hominis; Huh-7.
Series [3] concerns Hepatitis C virus. Description: Antiviral activity against HCV in cell-free system at 100 nM. Type of series: functional. Conditions: Hepacivirus hominis.
Series [4] concerns Hepatitis C virus. Kind of series: Cytotoxicity against HCV infected in human Huh7.5.1 cells treated through microporation for 17 hrs prior to 4 hr infection period measured after 20 hrs postinfection by luciferase assay. Format: organism-based. The conditions noted are these: hepacivirus hominis, huh-7, 20 h.
For series [5], the system named is Hepatitis C virus. Kind of series: Antiviral activity against HCV infected in human Huh7.5.1 cells at 1000 nM treated through lipofection after 17 hrs of infection by luciferase assay. Type of series: functional, Hepacivirus hominis, Huh-7. The gist of the method:
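Huh7.5.1 cells first infected with HCVcc; after 17 h, ODNs transfected by lipid reagent at 10–1000 nM. Triplicate runs; signal normalised to cell number by WST-1 and expressed as percent of non-specific scrambled ODN control.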

The test system of series [6] is Hepatitis C virus. Kind of series: Antiviral activity against HCV infected in human Huh7.5.1 cells at 100 nM treated through lipofection after 17 hrs of infection by luciferase assay. Format: functional, organism-based. Conditions: Hepacivirus hominis, Huh-7. The gist of the method: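 Huh7.5.1 cells were infected with reporter HCVcc (FL-J6/JFH-5/C19Rluc2AUbi construct) without trypsinization. After 17 h, cells were transfected with oligodeoxynucleotide using a lipid reagent (10–1000 nM tested). Replication signal was normalized to cell number by WST-1 and expressed as % of a scrambled-sequence non-specific ODN control. Triplicate.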

As for `Cc1cn([C@@H]2O[C@H](COP(=O)(O)O[C@H]3[C@@H](O)[C@H](n4ccc(N)nc4=O)O[C@@H]3COP(=O)(O)O[C@H]3C(O)[C@H](n4cnc5c(N)ncnc54)O[C@@H]3COP(=O)(O)O[C@H]3[C@@H](O)[C@H](n4ccc(N)nc4=O)O[C@@H]3COP(=O)(O)O[C@H]3[C@@H](O)[C@H](n4cnc5c(N)ncnc54)O[C@@H]3COP(=O)(O)O[C@H]3[C@@H](O)[C@H](n4cnc5c(N)ncnc54)O[C@@H]3COP(=O)(O)O[C@H]3[C@@H](O)[C@H](n4ccc(N)nc4=O)O[C@@H]3COP(=O)(O)O[C@H]3[C@@H](O)[C@H](n4ccc(N)nc4=O)O[C@@H]3COP(=O)(O)O[C@H]3C[C@H](n4ccc(N)nc4=O)O[C@@H]3COP(=O)(O)OCCCNC(=O)C(CCCc3c[nH]cn3)CCCc3c[nH]cn3)[C@@H](OP(=O)(O)OC[C@H]3O[C@@H](n4cnc5c(N)ncnc54)[C@H](O)[C@@H]3OP(=O)(O)OC[C@H]3O[C@@H](n4ccc(N)nc4=O)C(O)[C@@H]3OP(=O)(O)OC[C@H]3O[C@@H](n4cc(C)c(=O)[nH]c4=O)[C@H](O)[C@@H]3OP(=O)(O)OC[C@H]3O[C@@H](n4ccc(N)nc4=O)[C@H](O)[C@@H]3OP(=O)(O)OC[C@H]3O[C@@H](n4cnc5c(=O)[nH]c(N)nc54)[C@H](O)[C@@H]3OP(=O)(O)OC[C@H]3O[C@@H](n4cnc5c(=O)[nH]c(N)nc54)[C@H](O)[C@@H]3OP(=O)(O)OC[C@H]3O[C@@H](n4cnc(N)cc4=O)[C@H](O)[C@@H]3OP(=O)(O)O)[C@H]2O)c(=O)[nH]c1=O` (stereo partly specified), the result (in series [1]; in series [2]; with Hepatitis C virus [6]) was Active. Besides, the result in the series with Hepatitis C virus [3] was inactive. The Activity entry in the series with Hepatitis C virus [4] is on record as “Non-toxic”; in the series on Hepatitis C virus [5] it was 50%.

(Values after ChEMBL document CHEMBL1151932, “Antiviral effect of ribonuclease conjugated oligodeoxynucleotides targeting the IRES RNA of the hepatitis C virus” (Bioorg Med Chem Lett, 2009).)
